54 compounds from ChEMBL document CHEMBL1139469, “Synthesis and 3D QSAR of new pyrazolo[3,4-b]pyridines: potent and selective inhibitors of A1 adenosine receptors” (J Med Chem, 2005) can be followed below.

One may read the Ki as the dissociation constant of the complex between target and ligand, obtained from inhibition or displacement. Usually inhibition stands for the change of the read-out against control, counted positive when it falls. Read a low inhibition as little suppression.

Each structure is given as a SMILES string.

Assay [1] has as its target Adenosine receptor A1 (Bos taurus) (UniProt P28190). As to the kind of experiment: Displacement of [3H]DPCPX from bovine adenosine A1 receptor in bovine cortical membranes. On the technique in general: Loss of bound radioactivity is the signal in a displacement assay; it reports binding, not function.
In assay [2] the target is T1, Adenosine receptor A1 (Bos taurus, UniProt P28190).
T1 sequence (P28190 whole entry): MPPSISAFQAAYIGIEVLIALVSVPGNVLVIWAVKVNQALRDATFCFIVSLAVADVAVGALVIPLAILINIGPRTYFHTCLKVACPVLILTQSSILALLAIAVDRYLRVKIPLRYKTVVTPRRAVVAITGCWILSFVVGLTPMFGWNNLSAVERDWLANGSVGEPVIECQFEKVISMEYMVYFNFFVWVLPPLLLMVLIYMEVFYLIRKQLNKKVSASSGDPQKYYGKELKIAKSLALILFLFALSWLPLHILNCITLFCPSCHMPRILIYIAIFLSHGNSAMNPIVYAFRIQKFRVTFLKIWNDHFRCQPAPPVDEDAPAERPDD
In words: Displacement of [3H]DPCPX from adenosine A1 receptor in bovine cerebral cortical membranes. Type of assay: cell membranes. In short, it runs like this:
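[3H]DPCPX was displaced from A1 sites in bovine cortical membranes. Compounds were taken up in DMSO and diluted in assay buffer, with DMSO at 2% or less final. Ki used at least six concentrations across 3 orders of magnitude and was the mean ± SEM of three independent assays in triplicate.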

The subject of assay [3] is Adenosine receptor A2a (Bos taurus). In words: Displacement of [3HCGS21680 from adenosine A2A receptor in bovine striatal membranes at 10 uM.
The target of assay [4] is T2, Adenosine receptor A3 (Homo sapiens) (UniProt P0DMS8).
T2 sequence (whole entry): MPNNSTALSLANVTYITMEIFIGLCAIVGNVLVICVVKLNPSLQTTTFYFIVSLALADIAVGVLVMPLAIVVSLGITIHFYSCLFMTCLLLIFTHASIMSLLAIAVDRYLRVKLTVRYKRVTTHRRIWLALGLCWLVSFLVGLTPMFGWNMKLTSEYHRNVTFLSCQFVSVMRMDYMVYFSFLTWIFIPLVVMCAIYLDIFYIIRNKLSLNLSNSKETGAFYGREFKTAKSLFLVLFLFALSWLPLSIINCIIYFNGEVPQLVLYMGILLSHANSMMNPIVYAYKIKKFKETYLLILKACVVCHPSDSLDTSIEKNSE
In words: Displacement of [125I]AB-MECA from human adenosine A3 receptor expressed in CHO cells at 10 uM.

Assay [5] has as its target T3, Adenosine receptor A1 (Homo sapiens, UniProt P30542).
T3 sequence (P30542 whole entry): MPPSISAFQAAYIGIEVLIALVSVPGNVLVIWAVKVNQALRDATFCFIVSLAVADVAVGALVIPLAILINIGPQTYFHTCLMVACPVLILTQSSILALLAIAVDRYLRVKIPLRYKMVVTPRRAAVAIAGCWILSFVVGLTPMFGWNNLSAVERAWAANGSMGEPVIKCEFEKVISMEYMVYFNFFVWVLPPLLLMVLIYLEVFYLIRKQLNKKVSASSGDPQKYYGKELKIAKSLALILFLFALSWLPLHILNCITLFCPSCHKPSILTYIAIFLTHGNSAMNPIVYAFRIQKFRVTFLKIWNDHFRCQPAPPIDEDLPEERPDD
As to the kind of experiment: Displacement of [3H]DPCPX from human adenosine A1 receptor expressed in CHO cells. Type of assay: cell-based. In short, it runs like this:
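Binding used CHO cells transfected with human A1 receptor, with displacement of specific [3H]DPCPX binding. Ligands were in DMSO diluted into buffer, with no more than 2% DMSO final, over at least six concentrations spanning 3 orders of magnitude. Ki values were means ± SEM of three separate assays, each performed in triplicate.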

Regarding `Cc1ccc(CCNc2c(C(=O)OC(C)C)cnc3c2cnn3CC(Cl)c2ccccc2)cc1` (stereo unspecified), the values for the Ki (in assay [1]; at Adenosine receptor A1 [2]) were 50.1 nM and 48 nM, respectively. This compound registered an inhibition in assay [3] of 26%.
In the same order, the values of `CCCCOC(=O)c1cnc2c(cnn2CC(Cl)c2ccccc2)c1NCCC` (stereo unspecified) are 1000 nM, 959 nM and 20%.
In the same order, the values of `CCCNc1c(C(=O)OCC2CC2)cnc2c1cnn2CC(Cl)c1ccccc1` (stereo unspecified) are 100 nM, 109 nM and 23%.
On to `CC(C)OC(=O)c1cnc2c(cnn2CC(Cl)c2ccccc2)c1NCc1ccccc1` (stereo unspecified), for which the Ki in assay [1] was 631 nM; at Adenosine receptor A1 [2], 559 nM.
With `CCCOC(=O)c1cnc2c(cnn2CC(Cl)c2ccccc2)c1NCc1ccccc1` (stereo unspecified), the figures for the Ki (in assay [1]; at Adenosine receptor A1 [2]) were 1260 nM and 1370 nM, respectively.
For the compound `CCOC(=O)c1cnc2c(cnn2CC(Cl)c2ccccc2)c1NCCc1ccc(C)cc1` (stereo unspecified), the Ki in assay [1] was 20 nM; at Adenosine receptor A1 [2] it was 22 nM. This compound also displayed an inhibition in assay [4] of 38%.
`CC(C)OC(=O)c1cnc2c(cnn2CC(Cl)c2ccccc2)c1NC1CC1` (stereo unspecified): the values for the Ki (in assay [1]; on Adenosine receptor A1 [2]) were 31.6 nM and 36 nM, respectively. For the same compound, the inhibition in assay [4] is 0%.
As for `COC(=O)c1cnc2c(cnn2CC(Cl)c2ccccc2)c1NC1CC1` (stereo unspecified), the Ki (in assay [1]; on Adenosine receptor A1 [2]) was 251 nM in each case.
In the case of `CCCCOC(=O)c1cnc2c(cnn2CC(Cl)c2ccccc2)c1N1CCCC1` (stereo unspecified), the Ki in assay [1] is 2000 nM; on Adenosine receptor A1 [2], 1890 nM. In addition, in assay [3], the inhibition came out at 45%.
In the case of `CCCNc1c(C(=O)OC(C)C)cnc2c1cnn2CC(Cl)c1ccccc1` (stereo unspecified), the Ki in assay [1] was 20 nM; on Adenosine receptor A1 [2] it was 24 nM. The inhibition in assay [4] was 0%; in assay [3], 11%.
Turning to `Cc1ccc(CCNc2c(C(=O)OCC3CC3)cnc3c2cnn3CC(Cl)c2ccccc2)cc1` (stereo unspecified), the Ki in assay [1] is 63.1 nM; at Adenosine receptor A1 [2] it was 63 nM. In addition, the inhibition in assay [3] was determined as 4%.
In turn, `CCCOC(=O)c1cnc2c(cnn2CC(Cl)c2ccccc2)c1NC1CC1` (stereo unspecified) came in with an inhibition in assay [4] of 2%.
`CCC(C)OC(=O)c1cnc2c(cnn2CC(Cl)c2ccccc2)c1NCCc1ccccc1` (stereo unspecified): the Ki is 63.1 nM in assay [1] and 62 nM at Adenosine receptor A1 [2]. For the same compound, the inhibition in assay [3] turned out to be 46%.
For `CC(C)OC(=O)c1cnc2c(cnn2CC(Cl)c2ccccc2)c1N1CCOCC1` (stereo unspecified), the figures for the Ki (in assay [1]; on Adenosine receptor A1 [2]) were 2000 nM and 1820 nM, respectively.
Consider `CCCOC(=O)c1cnc2c(cnn2CC(Cl)c2ccccc2)c1NCCc1ccccc1` (stereo unspecified), for which the results for the Ki (in assay [1]; at Adenosine receptor A1 [2]) were 126 nM and 130 nM, respectively.
`CCCNc1c(C(=O)OC(C)CC)cnc2c1cnn2CC(Cl)c1ccccc1` (stereo unspecified): the Ki was 50.1 nM in assay [1] and 51 nM at Adenosine receptor A1 [2]. Besides, the inhibition in assay [3] was found to be 40%.
With `CCOC(=O)c1cnc2c(cnn2CC(Cl)c2ccccc2)c1NCCc1ccc(OC)cc1` (stereo unspecified), the Ki is 10 nM in assay [1], 25 nM on Adenosine receptor A1 [5] and 10 nM at Adenosine receptor A1 [2]. This compound displayed an inhibition in assay [4] of 49%.
Consider `CC(C)OC(=O)c1cnc2c(cnn2CC(Cl)c2ccccc2)c1NCCc1ccc(Cl)cc1` (stereo unspecified), for which the Ki in assay [1] is 39.8 nM; at Adenosine receptor A1 [2], 41 nM. In assay [3], the inhibition came to 27%.
For the compound `CCOC(=O)c1cnc2c(cnn2CC(Cl)c2ccccc2)c1NCCc1ccccc1F` (stereo unspecified), the values for the Ki (in assay [1]; on Adenosine receptor A1 [5]; at Adenosine receptor A1 [2]) were 15.8 nM, 29 nM and 16 nM, respectively. Further, the inhibition in assay [4] was 53%.
With `COC(=O)c1cnc2c(cnn2CC(Cl)c2ccccc2)c1N1CCCC1` (stereo unspecified), the results for the Ki (in assay [1]; at Adenosine receptor A1 [2]) were 3980 nM and 4240 nM, respectively. Also, the inhibition in assay [3] worked out at 0%.
Turning to `CCCOC(=O)c1cnc2c(cnn2CC(Cl)c2ccccc2)c1N1CCCC1` (stereo unspecified), the Ki in assay [1] is 3160 nM; on Adenosine receptor A1 [2], 2970 nM.
Take `CCC(C)OC(=O)c1cnc2c(cnn2CC(Cl)c2ccccc2)c1NC1CC1` (stereo unspecified): the Ki in assay [1] is 200 nM; at Adenosine receptor A1 [2], 197 nM. Also, in assay [3], the inhibition stood at 33%.
In the same order, the values of `CCOC(=O)c1cnc2c(cnn2CC(Cl)c2ccccc2)c1NCCc1cccc(F)c1` (stereo unspecified) are 31.6 nM, 33 nM and 25%.
In the same order, the values of `CC(C)OC(=O)c1cnc2c(cnn2CC(Cl)c2ccccc2)c1NCCc1ccccc1Cl` (stereo unspecified) are 39.8 nM, 44 nM and 13%.
In the same order, the values of `O=C(OCC1CC1)c1cnc2c(cnn2CC(Cl)c2ccccc2)c1NCCc1ccccc1` (stereo unspecified) are 50.1 nM, 48 nM and 54%.
Regarding `CCOC(=O)c1cnc2c(cnn2CC(Cl)c2ccccc2)c1NCCc1ccccc1Cl` (stereo unspecified), the Ki in assay [1] was 79.4 nM; at Adenosine receptor A1 [2], 76 nM.
In turn, `O=c1n(-c2ccccc2)nc2c(NC3CCCCC3)nc3ccccc3n12` gave a Ki in assay [1] of 1.58 nM.
Still for that read-out and setting: for `O=c1c(-c2ccco2)nnc2n(-c3ccccc3)c3ccccc3n12` the value was 316 nM.
Consider `CCOC(=O)c1cnc2c(cnn2CC(Cl)c2ccccc2)c1NCCc1cccc(Cl)c1` (stereo unspecified), for which the inhibition constant (Ki) in assay [1] is 200 nM; on Adenosine receptor A1 [2], 178 nM.
Turning to `CC(C)OC(=O)c1cnc2c(cnn2CC(Cl)c2ccccc2)c1NCCc1cccc(Cl)c1` (stereo unspecified), the Ki (in assay [1]; at Adenosine receptor A1 [2]) was 100 nM in each case. This compound yielded an inhibition in assay [3] of 14%.
Take `COC(=O)c1cnc2c(cnn2CC(Cl)c2ccccc2)c1NCc1ccccc1` (stereo unspecified): the Ki in assay [1] is 126 nM; at Adenosine receptor A1 [2], 141 nM.
Compound `Oc1cc(-c2ccccc2)nc2nc(Br)ccc12` showed a Ki in assay [1] of 0.794 nM.
Still for that read-out and setting: for `COc1ccc2c(O)cc(-c3ccccc3)nc2n1` the value was 1.58 nM.
Consider `CCCCOC(=O)c1cnc2c(cnn2CC(Cl)c2ccccc2)c1NC1CC1` (stereo unspecified), for which the Ki was 1000 nM in assay [1] and 895 nM at Adenosine receptor A1 [2]. The figures for the inhibition in assay [4] and in assay [3] were 0% and 11%, respectively.
`Cc1ccc2c(O)cc(-c3ccccc3)nc2n1`: in assay [1], affinity was put at a Ki of 5.01 nM.
For `Oc1cc(-c2ccccc2)nc2ncccc12`, in assay [1], the affinity, expressed as Ki, was 15.8 nM.
The compound `Cc1cc(O)c2ccc(N)nc2n1` gave a Ki in assay [1] of 10000 nM.
Still for that read-out and setting: the figure for `Cn1c2ccccc2n2c(=O)c(-c3ccc(Cl)cc3)nnc12` is 10000 nM.
On the same count and under the same terms, the figure for `COc1cc(-c2ccccc2)nc2c1ccc(=O)n2C` is 1260 nM.
On the same count and under the same terms, the figure for `CCOC(=O)c1cnc2c(cnn2CC(Cl)c2ccccc2)c1N1CCCC1` (stereo unspecified) is 100 nM.
In assay [1], `O=c1c(Cc2ccccc2)nnc2n(Cc3ccccc3)c3ccccc3n12` gave a Ki of 251 nM.
As for `CCCOC(=O)c1cnc2c(cnn2CC(Cl)c2ccccc2)c1N1CCOCC1` (stereo unspecified), the inhibitory constant (Ki) in assay [1] is 2000 nM; at Adenosine receptor A1 [2] it was 2150 nM. The compound further yielded an inhibition in assay [3] of 31%.
`Oc1cc(-c2ccccc2)nc2nc(NC3CCCCC3)ccc12` showed an inhibitory constant (Ki) in assay [1] of 79.4 nM.
Same read-out and setting: the figure for `CSc1nc(NC2CCCCC2)c2cnn(CC(Cl)c3ccccc3)c2n1` (stereo unspecified) is 6310 nM; for `COc1ccc(-c2nnc3nc4ccccc4n3c2O)cc1OC` it is 2000 nM.
Same read-out and setting: for `CC(=O)Nc1ccc2c(O)cc(-c3ccccc3)nc2n1` the value was 316 nM.
For the compound `CC(C)OC(=O)c1cnc2c(cnn2CC(Cl)c2ccccc2)c1N1CCCC1` (stereo unspecified), the Ki in assay [1] was 1000 nM; at Adenosine receptor A1 [2], 1080 nM. The compound also returned an inhibition in assay [3] of 30%.
As to `COc1ccc(-n2nc3c(N)nc4ccccc4n3c2=O)cc1`, affinity in assay [1] was put at a Ki of 316 nM.
On the same count and under the same terms, the figure for `CCOC(=O)c1cnc2c(cnn2CC(Cl)c2ccccc2)c1NC1CC1` (stereo unspecified) is 126 nM; for `Cc1cccc(-n2nc3c(N)nc4ccccc4n3c2=O)c1` it is 20 nM; for `CCn1c(-c2ccccc2)cc(=O)c2ccc(C)nc21` it is 501 nM.
In assay [1], `CCCNc1nc(SC)nc2c1cnn2CC(Cl)c1ccccc1` (stereo unspecified) had a Ki of 1000 nM.
In turn, `CCOc1ccc2c(OCC)cc(-c3ccccc3)nc2n1` had a Ki in assay [1] of 316 nM.
On the same count and under the same terms, for `CCOc1cc(-c2ccccc2)nc2nc(Br)ccc12` the value was 50.1 nM.
